Compound activity (PubChem)
In the library only some 2.1% were active in any assay of this set; here they are far more common.
NS3 helicase inh – inhibitors of Hepatitis C virus NS3 helicase; NS3 helicase DNA unwinding, Cy5 molecular beacon fluorescence; inhibition, % at 10.9 µM; 290,000 compounds, 0.56% hits;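 active = inhibition above the mean of all tested compounds plus 3 SD, set per campaign, cut at about 35% in these data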;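 note: 0% = DMSO wells and 100% = thioflavine S control wells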
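Measured by: Cy5 fluorescence, 0 and 60 min reads / Assay system: NS3 helicase fragment of HCV / Control set: low DMSO, high thioflavine S at 110 µM / Times: 1 h reaction at 25 °C, ATP-initiated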
DNA FID counter-1 – fluorescent intercalator displacement, NS3 helicase counter-screen; DNA fluorescent intercalator displacement, fluorescence; inhibition, % at 7.9 µM; 290,000 compounds, 0.17% hits; AID 1845;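 note: 0% = vehicle and 100% = reference compound; higher means more ethidium bromide displaced from hairpin DNA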
IMP-1 inhibitor – blocks Pseudomonas aeruginosa IMP-1 metallo-beta-lactamase; purified IMP-1, nitrocefin hydrolysis, epi-absorbance fluorescence; inhibition, % at 5.6 µM; 290,000 compounds, 0.45% hits; AID 1556;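 active = inhibition above the mean plus 3 SD of all compounds in the same screening run, cut at about 4.5% in these data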;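 note: 0% = IMP-1 with DMSO and 100% = DMSO wells lacking enzyme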
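System: purified IMP-1 / Input: IMP-1 dispensed at 0.2 nM / Medium: 50 mM HEPES pH 7.1, 50 µM ZnSO4, 0.05% Brij 35 / Timing: 15 min enzyme–compound preincubation, then 25 min nitrocefin reaction, 25 °C / Technique: plate fluorescence quenching by hydrolysis product, ex 480/em 530 nm / Repeats: singlicate testing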
SUMO HTRF inh – inhibitors of human SUMOylation (UBC9). P63279. HTRF SUMOylation assay, SAE1/SAE2 + UBC9, in vitro. inhibition, % at 35 µM. 290,000 compounds, 0.36% hits; in the data active = inhibition above about 50%, passing the limit was not always enough
Target sequence (P63279 whole entry, looked up): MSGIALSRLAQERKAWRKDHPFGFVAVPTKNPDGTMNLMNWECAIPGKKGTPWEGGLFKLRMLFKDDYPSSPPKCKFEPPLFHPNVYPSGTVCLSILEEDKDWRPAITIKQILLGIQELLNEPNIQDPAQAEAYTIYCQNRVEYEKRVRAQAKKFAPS
VIM-2 inhibitor – blocks Pseudomonas aeruginosa VIM-2 metallo-beta-lactamase. purified VIM-2, nitrocefin hydrolysis, epi-absorbance fluorescence. inhibition, % at 5.6 µM. 290,000 compounds, 0.89% hits. AID 1527;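 active = inhibition above the mean of all tested compounds plus 3 SD, cutoff set per screening run, cut at about 7.5% in these data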;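 note: red hydrolysis product quenches plate fluorescence so inhibitors raise well fluorescence; 0% = enzyme with DMSO and 100% = DMSO without enzyme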
NS3 hel confirm – HCV NS3 helicase inhibition, confirmation assay. shares compounds with NS3 helicase inh. NS3 helicase DNA unwinding, Cy5 molecular beacon fluorescence. inhibition, % at 10.9 µM. 1,600 compounds, 31% hits;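 active = inhibition above the mean of all tested compounds plus 3 SD, cutoff set per campaign, cut at about 36% in these data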
DNA FID counter-2 – displaces DNA intercalator in HCV helicase counter-screen | shares compounds with NS3 helicase inh | DNA fluorescent intercalator displacement, fluorescence | inhibition, % at 7.9 µM | 1,600 compounds, 4% hits | AID 1945;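 note: 0% = vehicle and 100% = reference compound; higher means more displacement of ethidium bromide from the DNA hairpin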
DNA FID DR – displaces fluorescent intercalator from DNA, HCV helicase counter-screen. 120 tested, under 10 active. IC50, µM. shares compounds with NS3 helicase inh. fluorescent intercalator displacement from DNA, fluorescence; call rule not given here
An asterisk follows results filed as active; · = not tested or not shown. Cut-off read from the data, not from the text of the source, unless noted: active = inhibition above about 37%; inactive = the rest.

SMILES	NS3 helicase inh	DNA FID counter-1	IMP-1 inhibitor	SUMO HTRF inh	VIM-2 inhibitor	NS3 hel confirm	DNA FID counter-2	others
CCOC(=O)C1=C(O)/C(=C/c2ccc(OCC(=O)O)c(OC)c2)SC1=Nc1ccc(OC)cc1	36*	-24	-3	-6	0	42*	-16
Cc1nn(CC(=O)NCCc2cccs2)c(=O)c2nn(-c3ccccc3)c(C)c12	49*	-28	-2	4	-2	-10	-25
O=C(Nc1cc(S(=O)(=O)N2CCOCC2)ccc1N1CCCC1)c1ccc2c(c1)S(=O)(=O)c1ccccc1C2=O	-10	0	-3	4	-1	·	·
CCOc1cc(/C=C2\C(=O)ON=C2c2ccccc2)cc(Br)c1O	36	-10	-4	11	-3	·	·
COC(=O)c1ccccc1-c1ccc(/C=N/NC(=O)c2cc3ccccc3o2)o1	38*	-45	-3	-2	-1	-5	-26
COc1cc(C2C(C(=O)c3ccc(C)o3)=C(O)C(=O)N2c2cc(C)on2)ccc1O (stereo not given)	8	6	-2	7	-3	·	·
Cc1cc(O)c(C=O)c2c1C(=O)Oc1c(CO)c(O)c3c(c1O2)C(O)OC3=O (stereo not given)	47*	17	2	96*	-2	62*	86*
Cc1c(C(=O)O)[nH]c2c1C(=O)CC(c1ccc(C(C)(C)C)cc1)C2 (stereo not given)	49*	-26	-2	24	-2	29	-25
COc1cc(/C=N/Nc2ccc(Cl)c(C(=O)O)c2)ccc1OCC(=O)N1C(C)CCCC1C (stereo not given)	45*	-31	-2	26	0	70*	-9
COC(=O)[C@@H](Cc1c[nH]c2ccccc12)NC(=O)CCC(=O)c1ccc(F)cc1	13	-23	-1	-8	0	·	·
CC1Cc2nc(SCC(=O)NCC3CCCO3)n(-c3ccc(F)cc3)c(=O)c2S1 (stereo not given)	-1	-14	-1	9	-2	·	·
COc1ccc(-c2cc(C(=O)Nc3ccc(O)cc3)c3ccccc3n2)cc1OC	45*	-16	-3	-14	-3	-4	-24
CCN(CC)C(=O)C(=O)c1cn(CC(=O)N2CCc3ccccc3C2)c2ccccc12	-5	-24	-3	8	0	·	·
Oc1ccc(N=Nc2cccc(C(F)(F)F)c2)cc1C=Nc1ccc(N2CCOCC2)cc1	45*	3	-6	17	-3	1	39*
Cc1ccc(CNc2ncc(-c3ccccc3)n2C)o1	-5	3	-1	19	-1	·	·
COc1ccc(CN2CCN(Cc3ccc4cc(F)ccc4n3)CC2CCO)c(C)c1C (stereo not given)	-24	-5	-2	4	-2	·	·
CCOC(=O)c1c(NC(=O)CSc2cccc[n+]2[O-])sc(C(=O)Nc2ccccc2)c1C	8	-24	-5	-6	-5	·	·
O=C1NN(c2ccccc2)C(=O)/C1=C/c1ccc(Sc2cccc3ccccc23)o1	53*	-8	2	50	4	75*	17	DNA FID DR=>79
N#Cc1c2c(c(NCCN3CCOCC3)n3c1nc1ccccc13)CCCC2	2	-10	-3	21	3	·	·
CC(C)NC(=O)CSc1nc(N)c(NC(=O)c2ccccc2F)c(=O)[nH]1	65*	-7	-2	-2	-3	-3	-2
O=C1S/C(=C\C=C\c2ccco2)C(=O)N1c1ccccc1	49*	-12	3	31	-2	45*	34
COc1ccc(C(=O)Nc2nnc(SCC(=O)NCc3ccco3)s2)cc1OC	3	-8	-3	2	-1	·	·
Cc1cccc(NC(=O)c2ccccc2OCC(=O)N2CCCC2)c1C	40*	-21	-2	1	-2	8	-4
CC(=O)c1sc(C(=O)O)c(-c2ccco2)c1-c1ccco1	52*	-7	2	28	-1	36	39*
O=C1NC(=Nc2ccccc2)S/C1=C\C=C\c1ccco1	44*	-11	1	48	-1	3	-2
SMILES	NS3 helicase inh	DNA FID counter-1	IMP-1 inhibitor	SUMO HTRF inh	VIM-2 inhibitor	NS3 hel confirm	DNA FID counter-2	others
Cc1ccc2nc(NC(=O)C3CCN(C(=O)c4ccc(F)cc4)CC3)sc2c1	-15	-35	-3	4	-4	·	·
CCCCCCC(=O)N(O)C1CC(=O)N(c2ccc(C)cc2)C1=O (stereo not given)	19	-18	-6	8	-2	·	·
CC(C)CC(=O)Nc1nnc(S(=O)(=O)N(C)Cc2ccco2)s1	55*	-18	0	·	-1	-3	10
COc1ccc(/C=N/NC(=O)CN2CCSCC2)cc1C	4	3	-3	18	-1	·	·
CCS(=O)(=O)C1=NN2C(=N)/C(=C\c3ccc(SCc4ccco4)o3)C(=O)N=C2S1	37*	-4	2	62*	2	65*	22
CCOC(=O)NC1(NC2CCCCC2)Oc2ccccc2O1	38*	-4	1	-6	1	-14	-4
Cc1ccc(CSc2nc(N)cc(=O)[nH]2)cc1	11	-10	2	-5	1	·	·
CCCn1c(C(O)c2cccc(OC)c2)nc2ccccc21 (stereo not given)	42*	-18	-3	-1	-3	-16	0
CCCc1cc(=O)oc2cc(OC(C)C(=O)NCCCn3ccnc3)ccc12 (stereo not given)	0	11	-1	10	4	·	·
Cc1cc(C)cc(NC(=O)C2CCN(S(=O)(=O)c3ccc4c(c3)NC(=O)C(C)S4)CC2)c1 (stereo not given)	43*	-37	2	-1	1	4	-12
CCC(=O)Nc1ccc2ccccc2c1	1	0	-3	-10	-1	·	·
Cc1ccc(-n2cccc2/C=C2/NC(=O)N(CC(=O)Nc3cccc(C)c3)C2=O)cc1	19	-7	0	-3	-2	·	·
O=[N+]([O-])c1cccc(-c2ccc(CN3CCCCC3)o2)c1	12	11	-1	7	1	·	·
CN(C(=O)CCN1C(=O)c2ccccc2C1=O)c1ccccc1	1	-6	-1	3	-2	·	·
CCOC(=O)c1cc2c(C)n(-c3ccc(OCC)cc3)c(C)c2ccc1=O	55*	-17	0	-8	1	-12	-9
O=C(NCCO)Nc1ccc2nc(-c3ccco3)c(-c3ccco3)nc2c1	57*	24	6.4*	98*	4	67*	38*
Cc1cc(N2C(=O)C(=O)/C(=C(/O)c3ccc(F)cc3)C2c2ccc(Cl)cc2)no1 (stereo not given)	43*	-30	-2	2	-2	68*	-4
COc1ccc(C)cc1N(CC(=O)Nc1ccc(S(=O)(=O)N2CCCC2)cc1)S(C)(=O)=O	-9	-48	-2	-8	0	·	·
Cc1ccc(CC(=O)Nc2cccc(C)n2)cc1	0	-3	-1	2	0	·	·
COc1cc(NC(=O)c2ccc([N+](=O)[O-])cc2)ccc1NC(=O)C(C)C	11	1	-3	22	-3	·	·
